Results reported in ChEMBL document CHEMBL1157797, “The alternative medicine pawpaw and its acetogenin constituents suppress tumor angiogenesis via the HIF-1/VEGF pathway” (J Nat Prod, 2010).
Activity calls are given as the source filed them. The rule behind the calls is not given here.

What was measured:
T47D [1] = assay: Inhibition of ATP in human T47D cells under hypoxia for 16 hrs at 0.1 to 0.3 uM; format: functional, cell-based
T47D [2] = assay: Inhibition of hypoxia-induced VEGF protein expression in human T47D cells at 0.03 to 0.1 uM in presence of 1% O2; format: functional, cell-based
In short: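 T47D cells exposed to hypoxia with test agent. Secreted VEGF protein in the conditioned medium measured by ELISA and normalised to cellular protein. Mean + SD, n = 3; p values compared with the hypoxia-induced sample.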

PC-3 [3] = assay: Cytotoxicity against human PC3 cells assessed as suppression of cell proliferation under normoxic condition after 48 hrs relative to control; format: functional, cell-based
In short: (§1)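 Four human tumour lines (T47D, MDA-MB-231, PC-3, DU-145) exposed to acetogenins (1 to 100 nM, half-log steps) or crude extract (0.01 to 1 μg/mL, half-log steps) for 48 h, either normoxic (95% air) or hypoxic (1% O2). Proliferation/viability expressed relative to untreated control. Final solvent below 0.5% (v/v).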

DU-145 [4] = assay: Cytotoxicity against human DU145 cells assessed as suppression of cell proliferation under hypoxic condition after 48 hrs relative to control; format: functional, cell-based; in short: as §1
HUVEC [5] = assay: Inhibition of VEGF-induced angiogenesis in HUVEC cells at 0.1 uM by tube formation assay; format: functional, cell-based; conditions: Homo sapiens
PC-3 [6] = assay: Cytotoxicity against human PC3 cells assessed as suppression of cell proliferation under hypoxic condition after 48 hrs relative to control; format: functional, cell-based; in short: as §1
MDA-MB-231 [7] = assay: Cytotoxicity against human MDA-MB-231 cells assessed as suppression of cell proliferation under normoxic condition after 48 hrs relative to control; format: functional, cell-based; in short: as §1
T47D [8] = assay: Cytotoxicity against human T47D cells assessed as suppression of cell proliferation under hypoxic condition after 48 hrs relative to control; format: functional, cell-based; in short: as §1
T47D [9] = assay: Cytotoxicity against human T47D cells assessed as suppression of cell proliferation under normoxic condition after 48 hrs relative to control; format: functional, cell-based; in short: as §1
T47D [10] = assay: Inhibition of hypoxia-induced HIF1beta protein subcellular localization in human T47D cells at 0.3 uM by immunofluorescence based assay; format: functional, cell-based
DU-145 [11] = assay: Cytotoxicity against human DU145 cells assessed as suppression of cell proliferation under normoxic condition after 48 hrs relative to control; format: functional, cell-based; in short: as §1
[12] = molecular target: T1, Hypoxia inducible factors; HIF-1-alpha, HIF-2-alpha (Homo sapiens, UniProt Q16665+Q99814); assay: Inhibition of hypoxia-induced HIF1 activation in human PC3 cells by HRE3-TK-luc reporter assay; format: cell-based; conditions: PC-3, concentration not given here
In short: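 HIF-1 activation in PC-3 cells induced by hypoxia (1% O2) and read with the pHRE3-TK-Luc luciferase reporter. Concentration-response, IC50/EC50 derived. Data are means ± SEM, n = 3.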

MDA-MB-231 [13] = assay: Cytotoxicity against human MDA-MB-231 cells assessed as suppression of cell proliferation under hypoxic condition after 48 hrs relative to control; format: functional, cell-based; in short: as §1
T47D [14] = assay: Inhibition of normoxic human T47D cells at 0.1 uM by tube formation assay; format: functional, cell-based
In short: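 Conditioned media from T47D cells (normoxic, hypoxic, or hypoxic plus treatment) applied to HUVEC on Matrigel. Tube length and branching points quantified in three random fields, expressed as % of the normoxic-cell medium, mean ± SD.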

T47D [15] = assay: Inhibition of hypoxia-induced HIF1alpha protein accumulation in nucleus of human T47D cells by Western blot analysis; format: functional, cell-based
In short: (§2)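 T47D cells exposed to hypoxia (1% O2, 4 h) with or without treatment. Nuclear extracts prepared and probed for HIF-1α and HIF-1β by Western blot.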

T47D [16] = assay: Inhibition of mitochondrial respiratory chain complex 1 in human T47D cells assessed as decrease in oxygen consumption; format: functional, cell-based
In short: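 Oxygen consumption measured in T47D cells; mean ± SD of three independent experiments. For complex I, cells were permeabilised with digitonin (30 μM) and respiration started with malate plus pyruvate. Follow-up additions: succinate (complex II substrate), antimycin A, and TMPD/ascorbate to test complexes II–IV.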

T47D [17] = assay: Inhibition of hypoxia-induced HIF1beta protein accumulation in nucleus of human T47D cells by Western blot analysis; format: functional, cell-based; in short: as §2
T47D [18] = assay: Inhibition of hypoxia-induced VEGF mRNA expression in human T47D cells at 0.1 uM in presence of 1% O2 for 16 hrs by RT-PCR; format: functional
In short: (§3)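 T47D cells treated under hypoxia (1% O2, 16 h). GLUT-1 or VEGF mRNA measured by quantitative real-time RT-PCR and normalised to 18S rRNA. Reported relative to the normoxic control, mean ± SD, n = 3.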

HUVEC [19] = assay: Cytotoxicity against HUVEC cells; format: cell-based; conditions: human
[20] = molecular target: T1, Hypoxia inducible factors; HIF-1-alpha, HIF-2-alpha; assay: Inhibition of hypoxia-induced HIF1 activation in human T47D cells in presence of 1% O2 by HRE3-TK-luc reporter assay; format: cell-based
In short: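 T47D cells carrying the pHRE3-TK-Luc reporter, made hypoxic at 1% O2. HIF-1 activation read as luciferase signal over a concentration range, giving IC50. Data are means ± SEM, n = 3.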

T47D [21] = assay: Inhibition of hypoxia-induced GLUT1 mRNA expression in human T47D cells at 0.1 uM in presence of 1% O2 for 16 hrs by RT-PCR; format: functional; in short: as §3
[22] = molecular target: T1, Hypoxia inducible factors; HIF-1-alpha, HIF-2-alpha; assay: Inhibition of chemical hypoxia-induced HIF1 activation in human T47D cells in presence of 1, 10-phenanthrolin by HRE3-TK-luc reporter assay; format: cell-based
PC-3 [23] = assay: Cytotoxicity against human PC3 cells assessed as suppression of cell proliferation under normoxic condition at 100 nM after 6 days relative to control; format: functional
MDA-MB-231 [24] = assay: Cytotoxicity against human MDA-MB-231 cells assessed as suppression of cell proliferation under normoxic condition at 100 nM after 6 days relative to control; format: functional
DU-145 [25] = assay: Cytotoxicity against human DU145 cells assessed as suppression of cell proliferation under normoxic condition at 100 nM after 6 days relative to control; format: functional
T47D [26] = assay: Cytotoxicity against human T47D cells assessed as suppression of cell proliferation under normoxic condition at 10 nM after 6 days relative to control; format: functional
T47D [27] = assay: Inhibition of mitochondrial respiratory chain complex in human T47D cells assessed as decrease in oxygen consumption in presence of TMPD and ascorbate complex 4 substrate; format: functional, cell-based
In short: (§4)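 Oxygen consumption measured in T47D cells permeabilized with digitonin (30 μM). Complex I respiration started with malate plus pyruvate. Rotenone was added as complex I blocker, then succinate (complex II substrate). Antimycin A was added to block complex III, then TMPD plus ascorbate (complex IV substrates) to restart respiration. Sample added at 0.3 μM.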

T47D [28] = assay: Inhibition of mitochondrial respiratory chain complex 4 in human T47D cells assessed as decrease in oxygen consumption at 0.3 uM; format: functional, cell-based; in short: as §4
T47D [29] = assay: Inhibition of mitochondrial respiratory chain complex 3 in human T47D cells assessed as decrease in oxygen consumption at 0.3 uM; format: functional, cell-based; in short: as §4
T47D [30] = assay: Inhibition of mitochondrial respiratory chain complex in human T47D cells assessed as decrease in oxygen consumption in presence of antimycin A complex 3 inhibitor; format: functional, cell-based; in short: as §4
T47D [31] = assay: Inhibition of mitochondrial respiratory chain complex 2 in human T47D cells assessed as decrease in oxygen consumption at 0.3 uM; format: functional, cell-based; in short: as §4
T47D [32] = assay: Inhibition of mitochondrial respiratory chain complex in human T47D cells assessed as decrease in oxygen consumption in presence of rotenone and succinate complex 1 substrate; format: functional, cell-based; in short: as §4

Row | SMILES | inhibition (T47D [1]) | inhibition (T47D [2]) | Activity (PC-3 [3]) | Activity (DU-145 [4]) | inhibition (HUVEC [5]) | Activity (PC-3 [6]) | Activity (MDA-MB-231 [7]) | Activity (T47D [8]) | Activity (T47D [9]) | inhibition (T47D [10]) | Activity (DU-145 [11]) | inhibition [12] | Activity (MDA-MB-231 [13]) | inhibition (T47D [14]) | inhibition (T47D [15]) | inhibition (T47D [16]) | inhibition (T47D [17]) | inhibition at 0.1 µM (T47D [18]) | Activity (HUVEC [19]) | IC50 [22] | other results
1 | CCCCCCCCCCCC[C@@H](O)[C@H]1CC[C@H]([C@H](O)CCCC[C@H](O)CCCCC[C@@H](O)CC2=CC(C)OC2=O)O1 (stereo in doubt; 2) | inactive | Active | inactive | inactive | Active | inactive | inactive | inactive | inactive | Active | inactive | 50% | inactive | inactive | Dose-dependent effect | Dose-dependent effect | inactive |  |  |  | 
2 | CCCCCCCCCCCC[C@@H](O)[C@H]1CC[C@H]([C@H](O)CCCC[C@H](O)CCCCC[C@@H](O)CC2=CC(C)OC2=O)O1 (stereo in doubt; 2) [ANNONACIN] |  |  |  |  |  |  |  |  |  |  |  |  |  |  |  |  |  | 64% | Non-toxic | > 1000 nM | IC50 [20]: 13 nM; inhibition at 0.1 µM (T47D [21]): 72%
3 | CCCCCCCCCCCC[C@@H](O)[C@H]1CC[C@H]([C@H](O)CCCC[C@H](O)CCCCC[C@@H](O)CC2=CC(C)OC2=O)O1 (stereo in doubt; 3) | inactive |  | inactive | inactive |  | inactive | inactive | inactive | inactive |  | inactive | 50% | inactive |  |  |  |  |  |  |  | 
4 | CCCCCCCCCCCC[C@@H](O)[C@H]1CC[C@H]([C@H](O)CCCC[C@H](O)CCCCC[C@@H](O)CC2=CC(C)OC2=O)O1 (stereo in doubt; 3) [ANNONACIN] |  |  |  |  |  |  |  |  |  |  |  |  |  |  |  |  |  |  |  | > 1000 nM | Activity (PC-3 [23]): <30%; Activity (MDA-MB-231 [24]): <30%; Activity (DU-145 [25]): <30%; Activity (T47D [26]): 50%
5 | CCCCCCCCCCCC[C@@H](O)[C@H]1CC[C@H]([C@H]2CC[C@H]([C@H](O)CCC(O)CCCCCC(O)CC3=CC(C)OC3=O)O2)O1 (stereo not given in full) | inactive | Active | inactive | inactive | Active | inactive | inactive | inactive | inactive | Active | inactive | 50% | inactive | inactive | Dose-dependent effect | Dose-dependent effect | inactive | 62% | Non-toxic | > 1000 nM | Activity (PC-3 [23]): <30%; Activity (MDA-MB-231 [24]): <30%; inhibition (T47D [27]): inactive; IC50 [20]: 12 nM; inhibition (T47D [28]): inactive; inhibition (T47D [29]): inactive; inhibition at 0.1 µM (T47D [21]): 80%; inhibition (T47D [30]): inactive; Activity (DU-145 [25]): <30%; Activity (T47D [26]): 50%; inhibition (T47D [31]): inactive; inhibition (T47D [32]): inactive
6 | C=C(C)[C@H]1Cc2c(ccc3c2O[C@@H]2COc4cc(OC)c(OC)cc4[C@@H]2C3=O)O1 |  |  |  |  |  |  |  |  |  |  |  |  |  |  |  | Dose-dependent effect |  |  |  |  | 
